# Screens as filed in PubChem.
# NPY Y1 blocker = NPY-Y1 receptor antagonists, primary screen, cell-based. Neuropeptide Y receptor type 1 (Homo sapiens), P25929. HEK293-CNG Y1 cells, membrane potential fluorescence; NPY at EC95, then isoproterenol. inhibition, % at 3.6 µM. 200,000 tested, 1% active;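 active = inhibition above the campaign mean inhibition of all tested compounds plus 3 SD, cut at about 20% in these data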
# Target sequence (P25929 whole entry, looked up): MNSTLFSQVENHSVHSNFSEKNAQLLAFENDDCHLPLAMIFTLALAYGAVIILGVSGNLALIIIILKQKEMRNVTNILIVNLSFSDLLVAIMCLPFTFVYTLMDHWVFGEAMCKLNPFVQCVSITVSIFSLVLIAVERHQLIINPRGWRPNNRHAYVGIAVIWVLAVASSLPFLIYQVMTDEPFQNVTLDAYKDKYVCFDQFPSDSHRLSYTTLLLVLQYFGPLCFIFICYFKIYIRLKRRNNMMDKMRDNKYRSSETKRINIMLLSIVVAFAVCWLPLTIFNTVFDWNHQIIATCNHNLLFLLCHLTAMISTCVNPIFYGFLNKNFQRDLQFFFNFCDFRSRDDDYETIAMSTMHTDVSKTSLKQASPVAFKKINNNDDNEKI
#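 System: HEK293 cells with Y1 receptor plus CNG channel / Probe or stimulus: NPY 25 nM then isoproterenol 1 µM plus Ro 20-1724 25 µM / Compound: one concentration, 3.6 µM, in 0.4% DMSO / Schedule: compound incubation 1 h at room temperature, readout 45 min post-stimulation / Measured by: membrane potential fluorescence / Read-out: % inhibition of NPY effect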
# NPY1 pot ag = NPY-Y1 receptor potentiators or agonists, primary screen, cell-based | Neuropeptide Y receptor type 1 (Homo sapiens), P25929 | NPY-Y1 expressing cells, potentiator/agonist activation | 220,000 tested, 0.37% active | activation, % at 3.6 µM; in the data active = activation above about 33%, passing the limit was not always enough;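 also: cells stimulated with NPY at EC10 then isoproterenol at EC100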
# NPY Y2 blocker = NPY-Y2 receptor antagonists, primary screen, cell-based. NPY-Y2 expressing cells, antagonist mode. Neuropeptide Y receptor type 2 (Homo sapiens), P49146. inhibition, % at 2.7 µM. 140,000 tested, 0.99% active
# NPY2 pot ag = NPY-Y2 potentiators or agonists, primary screen, cell-based; Neuropeptide Y receptor type 2 (Homo sapiens), P49146; activation, % at 3.6 µM; cells expressing NPY-Y2, potentiator/agonist read-out; AID 1359, 2008; 220,000 tested, 0.45% active; in the data active = activation above about 27%;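 also: cells stimulated with NPY near EC25 plus isoproterenol at EC100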
# WT yeast gro inh = growth inhibition of WT strain, primary screen, mitochondrial fusion inhibitor project, WT and mutant strains, chemical genetic; AID 1362, 2008; 190,000 tested, 2.1% active; mitochondrial fusion phenotypic screen; inhibition, % at 10 µM; in the data active = inhibition above about 58%; tested in S. cerevisiae
# RAM network inh = inhibitors of the yeast RAM network, primary screen, dse1pr::URA3 reporter, 5-FOA selection | AID 868, 2007 | 190,000 tested, 1.8% active | inhibition, % at 50 µM | S. cerevisiae dse1pr::URA3 reporter, 5-FOA growth OD615, 2 d; analog-sensitive cbk1-as2 kinase mutant strain;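 active = inhibition above a set limit, 3 SD over mean compound inhibition, cut at about 8.4% in these data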;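 also: inhibition rescues growth on 5-FOA so higher OD means more RAM inhibition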
# RAM efflux-def = 5-FOA growth of efflux-deficient control yeast, dose response, counter-screen for RAM network inhibitor project, S. cerevisiae, OD615 | shares compounds with RAM network inh | S. cerevisiae efflux-deficient reporter strain, 5-FOA growth OD615, 2 days | max inhibition, % | 1,200 tested, under 10 active | AID 1305, 2008; call rule not given here
# NPY1 antag conf = NPY-Y1 receptor antagonists, retest of hits, confirmation, HEK293-CNG cells, membrane potential fluorescence, triplicate; shares compounds with NPY Y1 blocker; 1,200 tested, 21% active; inhibition, % at 3.6 µM; cAMP; NPY challenge against isoproterenol-raised cAMP; in the data active = inhibition above about 20%
# NPY-Y2 antag ct = NPY-Y2 receptor antagonists, selectivity check, confirmation, counter-screen for NPY-Y1 antagonist project, HEK293-CNG cells, membrane potential fluorescence, triplicate; shares compounds with NPY Y1 blocker; antagonism; cells given NPY, then isoproterenol; inhibition, % at 3.6 µM; 1,200 tested, 28% active; AID 1255, 2008
# Numbers stand for hits; i = inactive; nt = not tested or not shown. Hits are enriched below; roughly 4.9% of the tested compounds scored in any of these assays. Rule as the data show it, unless noted: active = inhibition above about 17%; inactive = the rest.
SMILES,NPY Y1 blocker,NPY1 pot ag,NPY Y2 blocker,NPY2 pot ag,WT yeast gro inh,RAM network inh,RAM efflux-def,others
COCCNc1nc(SCc2ccccc2)nc2sc3c(c12)CCC3,26.5,i,i,i,i,14.2,i,NPY1 antag conf=20.7;NPY-Y2 antag ct=22.4
CCC(COC(=O)Nc1cccc(C)c1C)NC(=O)OCC(C)C (configuration not stated),i,i,i,i,i,i,nt,
N#C/C(=C\c1c[nH]c2ccccc12)C(=O)Nc1ncc(Cc2ccc(Cl)cc2Cl)s1,i,i,i,i,i,14,i,
CCCN(CCC)CCCNc1ccc(C(=O)Nc2cccc(OC)c2)cc1[N+](=O)[O-],i,i,nt,i,i,i,nt,
Nc1ccc(C(=O)c2cccs2)cc1[N+](=O)[O-],i,i,nt,i,i,13.0,i,
COc1ccccc1C(=O)Nc1ccc2c(c1)OCCO2,i,i,i,i,i,i,nt,
CCCCOC(=O)c1ccc(NC(=S)NC(=O)c2c(Cl)cnn2C)cc1,25.2,i,i,i,i,15.6,i,NPY1 antag conf=i;NPY-Y2 antag ct=i
CC1CCN(C(=O)c2ccc(N3C(=O)C4CCC(C)CC4C3=O)cc2)CC1 (configuration not stated),nt,i,nt,i,nt,nt,nt,
Cc1ccc2nc3nc(NCC4CCCO4)c(C(=O)NC4CCCCC4)cc3c(=O)n2c1 (configuration not stated),i,i,nt,i,i,i,nt,
c1ccc2c(c1)OCC(c1csc3ncnc(N4CCCC4)c13)O2 (configuration not stated),i,i,i,i,i,i,nt,
Cn1c2ccccc2n2c(=O)cc(-c3ccccc3)c(C#N)c12,nt,i,nt,i,nt,nt,nt,
Cc1ccc(S(=O)(=O)N2CCC(=O)N(C(COCc3ccc(C(F)(F)F)cc3)C(C)C)CC2)cc1 (configuration not stated),i,i,i,i,i,11.9,i,
CCCCSc1nc(SCC(=O)NCc2ccco2)c2c3c(sc2n1)COC(C)(CC)C3 (configuration not stated),i,i,i,i,i,14.1,i,
CC1CCCCN1S(=O)(=O)c1cn(C)c(=O)n(C)c1=O (configuration not stated),i,i,nt,i,i,i,nt,
Cc1ccc(/C=N/NC(=O)CCCOc2ccc(Cl)cc2Cl)cc1,i,i,i,i,i,12.3,i,
COc1ccc(CC(=O)NC(C)(C)CC(C)=O)cc1OC,i,i,i,i,i,i,nt,
Cc1ccc(SCCNC(=O)c2ccc(C)c(S(=O)(=O)Nc3ccccc3C)c2)cc1,i,i,i,i,i,16.7,i,
CN(C)S(=O)(=O)c1cc(NC(=O)COC(=O)Cc2ccc(Br)cc2)ccc1Cl,i,i,i,i,i,11.8,i,
CC(C)CSc1nc(N2CCOCC2)c2c(c1C#N)CC(C)(C)SC2,i,i,i,i,i,21.6,i,
COc1ccc(S(=O)(=O)Nc2cccc(F)c2)cc1C,i,i,nt,i,i,i,nt,
O=C(NC(=S)Nc1ccc(Oc2ccccc2)cc1)c1ccc(Cl)cc1,20.4,i,i,i,i,12.0,i,NPY1 antag conf=i;NPY-Y2 antag ct=i
COC(=O)CSc1nnc(-c2ccc(OC)c(OC)c2)o1,i,i,nt,i,i,i,nt,
COc1ccccc1-c1cc(C(F)(F)F)nc(N2CCN(c3ccccc3)CC2)n1,i,i,i,i,i,13.3,i,
COc1ccc2cc(/C=N/NC(=O)c3c(Cl)cnn3C)c(Cl)nc2c1,i,i,i,i,i,i,nt,
COc1cc(OC)cc(-c2nnc(SCc3cccc(C(=O)O)c3)o2)c1,i,i,i,i,i,14,i,
SMILES,NPY Y1 blocker,NPY1 pot ag,NPY Y2 blocker,NPY2 pot ag,WT yeast gro inh,RAM network inh,RAM efflux-def,others
CCCOc1ccc(/C=N/Nc2ccccc2[N+](=O)[O-])c(OCCC)c1,i,i,i,i,i,16.0,i,
Cn1cc(/C=C2\SC(=S)N(NC(=O)c3ccccc3)C2=O)c2ccccc21,i,i,i,i,i,i,nt,
O=C(Nc1ccc(Cl)cc1)c1ccc(-c2ccccn2)s1,nt,i,nt,i,nt,nt,nt,
O=C(c1cccc(Cl)c1)N1CCCC(c2ccc(Cl)cc2)=N1,i,i,i,i,78.4,16.9,i,
Fc1ccccc1/C=C/c1ccc2ccccc2n1,i,i,i,i,i,i,nt,
CCO[C@@H]1OC(C(N)=O)=C[C@H](c2ccc(C(F)(F)F)cc2)[C@H]1CCCO,i,i,nt,i,i,i,nt,
CN1CCN(S(=O)(=O)c2ccc(NC(=O)C3CCCCC3)cc2)CC1,i,i,i,i,i,i,nt,
O=C(Nc1ccn(Cc2ccccc2F)n1)c1ccc(COc2ccc(Br)cc2)cc1,i,i,i,i,i,16.2,i,
C/C(=N\Nc1nc2c(s1)CCCC2)c1ccc(Cl)cc1,i,i,i,i,72,13,i,
O=C(OCc1ccccc1F)c1ccc2c(c1)-c1ccccc1C2=O,i,i,i,i,i,13,i,
COc1ccc(C(=O)/C=C/C(=O)N(CC(=O)NCCC(C)C)Cc2cccs2)c(O)c1,i,i,nt,i,i,11.8,i,
CCOC(=O)C1=NN(c2ccc(C)cc2)C2(S1)SC(C(C)=O)=C(C)N2c1ccccc1 (configuration not stated),i,i,i,i,i,i,nt,
Cc1cccc(N(CC(=O)Nc2ccccc2-c2ccccc2)S(=O)(=O)c2ccccc2)c1C,i,i,i,i,i,i,nt,
Cc1ccc(S(=O)(=O)N=Nc2c(O)[nH]c3ccccc23)cc1C,i,i,i,i,i,i,nt,
Cc1ccccc1N/C(SCc1ccc(Cl)cc1)=C(/C#N)C(=O)NCc1ccco1,34.0,i,i,i,i,14.7,i,NPY1 antag conf=i;NPY-Y2 antag ct=i
